Test results reported in publication PMC12900291 (European journal of medicinal chemistry, 2025).
Values joined by “and” are separate entries in the source; they are usually repeats but may differ in a detail not shown here. Equal values may be shown once.

Assays:
SERCA2a [1] = target: T1, SERCA2a (Sus scrofa, UniProt P11607); assay: NADH-coupled enzyme-linked Ca2+-ATPase activity assay in cardiac SR vesicles; format: biochemical, porcine; conditions: for Max increase (%) / Max decrease (%): Ca2+-ATPase activity, mean±SD, n=4-6; for Max increase (%): vs no compound
SERCA2a [2] = target: T1, SERCA2a; assay: oxalate-based Ca2+-uptake; format: biochemical, porcine; conditions: cardiac SR
How it was run: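 Porcine left-ventricular SR vesicles (30 μg/mL) were prepared by differential centrifugation. Buffer: 50 mM MOPS, 100 mM KCl, 30 mg/mL sucrose, 10 mM potassium oxalate, 2 μM Fluo-4, free Ca2+ at pCa 8.0, 6.2 or 5.4, test compound 0.048–50 μM (two-fold series). Incubation 20 min at 22 °C, dark; 5 mM MgATP start; Fluo-4 decrease (ex 485/em 520 nm) tracked 15 min. Basal pCa 8.0 rate subtracted; Hill fit gives EC50 and % effect.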

Intrinsic clearance = format: in vitro ADME, human; conditions: for Thalf: human liver S9 0.5 mg/mL, 1 μM compound, NADPH, 37 °C; for microsomal CLint at 1 μM: human, liver S9 fraction, pH 7.4
[3] = Ca2+-ATPase [Ca2+]MAX EC50 (μM), [Ca2+]MAX (pCa 5.4), cardiac SR
[4] = Ca2+-ATPase [Ca2+]MID EC50 (μM), [Ca2+]MID (pCa 6.2), cardiac SR
[5] = Ca2+-Uptake [Ca2+]MAX EC50 (μM), [Ca2+]MAX (pCa 5.4)
[6] = Ca2+-Uptake [Ca2+]MID EC50 (μM), [Ca2+]MID (pCa 6.2)
[7] = [Ca2+]MAX (pCa 5.4), cardiac SR

T1 sequence (P11607 1-997 isoform P11607-2): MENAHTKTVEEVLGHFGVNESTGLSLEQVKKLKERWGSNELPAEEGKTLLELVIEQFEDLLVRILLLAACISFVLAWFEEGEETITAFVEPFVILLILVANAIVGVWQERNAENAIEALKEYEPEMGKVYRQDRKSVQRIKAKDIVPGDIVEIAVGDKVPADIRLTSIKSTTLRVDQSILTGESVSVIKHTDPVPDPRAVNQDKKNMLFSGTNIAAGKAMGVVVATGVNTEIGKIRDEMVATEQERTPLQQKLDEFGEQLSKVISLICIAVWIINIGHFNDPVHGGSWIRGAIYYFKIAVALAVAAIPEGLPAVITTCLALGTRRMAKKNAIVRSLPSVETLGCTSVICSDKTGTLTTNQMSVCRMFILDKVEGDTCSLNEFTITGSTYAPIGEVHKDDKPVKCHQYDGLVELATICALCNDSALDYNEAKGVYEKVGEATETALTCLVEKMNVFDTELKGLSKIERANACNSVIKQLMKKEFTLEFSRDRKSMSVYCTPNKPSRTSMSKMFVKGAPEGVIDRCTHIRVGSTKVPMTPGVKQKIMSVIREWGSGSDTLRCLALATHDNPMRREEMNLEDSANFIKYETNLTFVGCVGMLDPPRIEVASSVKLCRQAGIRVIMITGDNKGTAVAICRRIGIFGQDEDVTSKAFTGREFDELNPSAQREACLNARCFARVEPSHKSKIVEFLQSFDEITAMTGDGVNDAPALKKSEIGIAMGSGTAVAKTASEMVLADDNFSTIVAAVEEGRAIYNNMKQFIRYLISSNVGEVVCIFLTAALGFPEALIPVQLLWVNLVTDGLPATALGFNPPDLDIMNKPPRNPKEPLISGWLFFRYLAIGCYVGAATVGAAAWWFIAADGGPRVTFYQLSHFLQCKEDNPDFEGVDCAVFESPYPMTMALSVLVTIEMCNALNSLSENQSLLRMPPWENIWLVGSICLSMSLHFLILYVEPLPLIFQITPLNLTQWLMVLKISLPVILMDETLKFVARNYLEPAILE

Structure (SMILES)	Max increase (%) (SERCA2a [1]; [Ca2+]MAX (pCa 5.4))	further results
CCCN(Cc1ccccc1OC)C(=O)c1scc(C)c1C [Compound 2, N-(2-Methoxybenzyl)-3,4-dimethyl-N-propylthiophene-2-carboxamide]	47±7.1%	–
CCCN(Cc1ccccc1OC)C(=O)c1cc(C)cs1 [Compound 3, N-(2-Methoxybenzyl)-4-methyl-N-propylthiophene-2-carboxamide]	45±9.2%	–
CCCN(Cc1ccccc1OC)C(=O)c1cccs1 [Compound 4, N-(2-Methoxybenzyl)-N-propylthiophene-2-carboxamide]	30±14%	–
CCCN(Cc1ccccc1OC)C(=O)c1ccsc1 [Compound 5, N-(2-Methoxybenzyl)-N-propylthiophene-3-carboxamide]	29±8.4%	–
CCCN(Cc1ccccc1OC)C(=O)c1ccc(Cl)s1 [Compound 6, 5-Chloro-N-(2-methoxybenzyl)-N-propylthiophene-2-carboxamide]	37±9.4%	–
CCCN(Cc1ccccc1OC)C(=O)c1cc2ccccc2s1 [Compound 7, N-(2-Methoxybenzyl)-N-propylbenzo[b]thiophene-2-carboxamide]	76% and 76±19%	–
CCCN(Cc1ccccc1OC)C(=O)c1ccccc1C [Compound 9, N-(2-Methoxybenzyl)-2-methyl-N-propylbenzamide]	28±10%	–
CCCN(Cc1ccccc1OC)C(=O)c1cccc(C)c1 [Compound 10, N-(2-Methoxybenzyl)-3-methyl-N-propylbenzamide]	59±13%	–
CCCN(Cc1ccccc1OC)C(=O)c1ccc(C)cc1 [Compound 11, N-(2-Methoxybenzyl)-4-methyl-N-propylbenzamide]	61±7.0%	–
CCCN(Cc1ccccc1OC)C(=O)c1ccccc1F [Compound 12, 2-Fluoro-N-(2-methoxybenzyl)-N-propylbenzamide]	40±10%	–
CCCN(Cc1ccccc1OC)C(=O)c1cccc(F)c1 [Compound 13, 3-Fluoro-N-(2-methoxybenzyl)-N-propylbenzamide]	53±17%	–
CCCN(Cc1ccccc1OC)C(=O)c1ccc(F)cc1 [Compound 14, 4-Fluoro-N-(2-methoxybenzyl)-N-propylbenzamide]	55±11%	–
CCCN(Cc1ccccc1OC)C(=O)c1ccccc1Cl [Compound 15, 2-Chloro-N-(2-methoxybenzyl)-N-propylbenzamide]	35±10%	–
CCCN(Cc1ccccc1OC)C(=O)c1cccc(Cl)c1 [Compound 16, 3-Chloro-N-(2-methoxybenzyl)-N-propylbenzamide]	61±9.4%	–
CCCN(Cc1ccccc1OC)C(=O)c1ccc(Cl)cc1 [Compound 17, 4-Chloro-N-(2-methoxybenzyl)-N-propylbenzamide]	64±7.6%	–
CCCN(Cc1ccccc1OC)C(=O)c1ccccc1OC [Compound 18, 2-Methoxy-N-(2-methoxybenzyl)-N-propylbenzamide]	27±9.3%	–
CCCN(Cc1ccccc1OC)C(=O)c1cccc(OC)c1 [Compound 19, 3-Methoxy-N-(2-methoxybenzyl)-N-propylbenzamide]	45±14%	–
CCCN(Cc1ccccc1OC)C(=O)c1ccccc1C(F)(F)F [Compound 20, N-(2-Methoxybenzyl)-N-propyl-2-(trifluoromethyl)benzamide]	51% and 51±17%	–
CCCN(Cc1ccccc1OC)C(=O)c1cccc(Br)c1 [Compound 22, 3-Bromo-N-(2-methoxybenzyl)-N-propylbenzamide]	46±5.5%	EC50 (SERCA2a [1]; [3]): 1.5 ± 0.31 µM; EC50 (SERCA2a [1]; [4]): 1.4 ± 0.8 µM; EC50 (SERCA2a [2]; [5]): 0.36 ± 0.14 µM; EC50 (SERCA2a [2]; [6]): 12.4 ± 8.4 µM; Ca2+-Uptake [Ca2+]MAX % effect (SERCA2a [2]; [Ca2+]MAX (pCa 5.4)): 11±3.8%; Ca2+-Uptake [Ca2+]MAX EC50 (μM) (SERCA2a [2]; [Ca2+]MAX (pCa 5.4)): decreased; Thalf (Intrinsic clearance): 23.8 min; microsomal CLint at 1 μM (Intrinsic clearance): 56 ± 9 µL/min/mg
CCCN(Cc1ccccc1OC)C(=O)c1ccc(Br)c(Br)c1 [Compound 23, 3,4-Dibromo-N-(2-methoxybenzyl)-N-propylbenzamide]	28±8.1%	EC50 (SERCA2a [1]; [3]): 0.9 ± 0.38 µM; EC50 (SERCA2a [1]; [4]): 15.3 ± 4.1 µM; Max decrease (%) (SERCA2a [1]; [Ca2+]MAX (pCa 5.4)): 28±9.0%; Ca2+-ATPase [Ca2+]MAX % effect (SERCA2a [1]; [7]): 28±8.1%; EC50 (SERCA2a [2]; [5]): > 50 µM; EC50 (SERCA2a [2]; [6]): 9.2 ± 1.5 µM; Thalf (Intrinsic clearance): 15.3 min; microsomal CLint at 1 μM (Intrinsic clearance): 79 ± 19 µL/min/mg
CCCN(Cc1ccccc1OC)C(=O)c1cccc(Br)c1F [Compound 24, 3-Bromo-2-fluoro-N-(2-methoxybenzyl)-N-propylbenzamide]	48±4.6%	EC50 (SERCA2a [1]; [3]): 3.4 ± 0.29 µM; EC50 (SERCA2a [1]; [4]): 3.3 ± 1.9 µM; Ca2+-ATPase [Ca2+]MAX % effect (SERCA2a [1]; [7]): 48±4.6%; Ca2+-ATPase [Ca2+]MID % effect (SERCA2a [1]; [Ca2+]MID (pCa 6.2), cardiac SR): 25±5.6%; EC50 (SERCA2a [2]; [5]): 1.4 ± 0.65 µM; EC50 (SERCA2a [2]; [6]): 0.83 ± 0.3 µM; Ca2+-Uptake [Ca2+]MAX % effect (SERCA2a [2]; [Ca2+]MAX (pCa 5.4)): 12±3.0%; Ca2+-Uptake [Ca2+]MID % effect (SERCA2a [2]; [Ca2+]MID (pCa 6.2)): 8.5±3.3%; Thalf (Intrinsic clearance): 51.3 min; microsomal CLint at 1 μM (Intrinsic clearance): 25 ± 4 µL/min/mg

Structure (SMILES)	Max increase (%) (SERCA2a [1]; [Ca2+]MAX (pCa 5.4))	further results
CCCN(Cc1ccccc1OC)C(=O)c1cc(F)cc(Br)c1 [Compound 26, 3-Bromo-5-fluoro-N-(2-methoxybenzyl)-N-propylbenzamide]	33±6.5%	EC50 (SERCA2a [1]; [3]): 2.2 ± 0.27 µM; EC50 (SERCA2a [1]; [4]): 2.1 ± 0.88 µM; EC50 (SERCA2a [2]; [5]): 0.54 ± 0.3 µM; EC50 (SERCA2a [2]; [6]): > 50 µM; Ca2+-Uptake [Ca2+]MAX EC50 (μM) (SERCA2a [2]; [Ca2+]MAX (pCa 5.4)): decreased; Thalf (Intrinsic clearance): 62.4 min; microsomal CLint at 1 μM (Intrinsic clearance): 22 ± 1.1 µL/min/mg
CCCN(Cc1ccccc1OC)C(=O)c1cccc(Br)n1 [Compound 27, 6-Bromo-N-(2-methoxybenzyl)-N-propylpicolinamide]	46±7.8%	–
CCCN(Cc1ccccc1OC)C(=O)c1cncc(Br)c1 [Compound 28, 5-Bromo-N-(2-methoxybenzyl)-N-propylnicotinamide]	28±5.7%	–
CCCN(Cc1ccccc1OC)C(=O)c1ccnc(Br)c1 [Compound 29, 2-Bromo-N-(2-methoxybenzyl)-N-propylisonicotinamide]	21±4.9%	–
COc1ccccc1CNC(=O)c1cc(C)c(C)s1 [Compound 30, N-(2-methoxybenzyl)-4,5-dimethylthiophene-2-carboxamide]	24±9.1%	–
COc1ccccc1CN(C)C(=O)c1cc(C)c(C)s1 [Compound 31, N-(2-Methoxybenzyl)-N,4,5-trimethylthiophene-2-carboxamide]	52±9.2%	–
COc1ccccc1CN(C(=O)c1cc(C)c(C)s1)C(C)C [Compound 34, N-Isopropyl-N-(2-methoxybenzyl)-4,5-dimethylthiophene-2-carboxamide]	43±7.9%	–
COc1ccccc1CN(C(=O)c1cc(C)c(C)s1)C1CC1 [Compound 35, N-Cyclopropyl-N-(2-methoxybenzyl)-4,5-dimethylthiophene-2-carboxamide]	46±8.9%	–
COc1ccccc1CN(CCO)C(=O)c1cc(C)c(C)s1 [Compound 36, N-(2-Hydroxyethyl)-N-(2-methoxybenzyl)-4,5-dimethylthiophene-2-carboxamide]	abolished	–
COc1ccccc1CN(CCCF)C(=O)c1cc(C)c(C)s1 [Compound 39, N-(3-Fluoropropyl)-N-(2-methoxybenzyl)-4,5-dimethylthiophene-2-carboxamide]	22% and 22±8.6%	–
COc1ccccc1CN(CCC(F)F)C(=O)c1cc(C)c(C)s1 [Compound 40, N-(3,3-Difluoropropyl)-N-(2-methoxybenzyl)-4,5-dimethylthiophene-2-carboxamide]	91% and 91±12.6%	–
COc1ccccc1CN(CCC(F)(F)F)C(=O)c1cc(C)c(C)s1 [Compound 41, N-(2-Methoxybenzyl)-4,5-dimethyl-N-(3,3,3-trifluoropropyl)thiophene-2-carboxamide]	75% and 75±8.6%	–
COc1cccc2c1CN(C(=O)c1cc(C)c(C)s1)CC2 [Compound 42, (4,5-diMethylthiophen-2-yl)(8-methoxy-3,4-dihydroisoquinolin-2(1H)-yl)methanone]	22% and 22±6.4%	–
CCCN(Cc1ccccc1)C(=O)c1cc(C)c(C)s1 [Compound 44, N-Benzyl-4,5-dimethyl-N-propylthiophene-2-carboxamide]	abolished activity	–
CCCN(Cc1ccccc1F)C(=O)c1cc(C)c(C)s1 [Compound 48, N-(2-Fluorobenzyl)-4,5-dimethyl-N-propylthiophene-2-carboxamide]	89% and 89±24%	–
CCCN(Cc1ccncc1F)C(=O)c1cc(C)c(C)s1 [Compound 50, N-((3-Fluoropyridin-4-yl)methyl)-4,5-dimethyl-N-propylthiophene-2-carboxamide]	ablated activity	–
CCN(Cc1ccccc1OC)C(=O)c1cccc(Br)c1 [Compound 51, 3-Bromo-N-ethyl-N-(2-methoxybenzyl)benzamide]	46±6.3%	–
CCN(Cc1ccccc1OC)C(=O)c1cccc(Br)c1F [Compound 52, 3-Bromo-N-ethyl-2-fluoro-N-(2-methoxybenzyl)benzamide]	46±7.4%	–
CCN(Cc1ccccc1OC)C(=O)c1ccc(F)c(Br)c1 [Compound 53, 3-Bromo-N-ethyl-4-fluoro-N-(2-methoxybenzyl)benzamide]	45±8.4%	–
CCN(Cc1ccccc1OC)C(=O)c1cc(F)c(C)c(Br)c1 [Compound 54, 3-Bromo-N-ethyl-5-fluoro-N-(2-methoxybenzyl)-4-methylbenzamide]	–	Max decrease (%) (SERCA2a [1]; [Ca2+]MAX (pCa 5.4)): −70±3.4%; inhibition at 50 µM (SERCA2a [1]; read-out: inhibition of Ca2+-ATPase activity): 70%
